The source of these data is ChEMBL document CHEMBL1144296, “3,4-Dihydro-2H-benzoxazinones are 5-HT(1A) receptor antagonists with potent 5-HT reuptake inhibitory activity” (Bioorg Med Chem Lett, 2005).

Assay [1] has as its target Sodium-dependent serotonin transporter (Rattus norvegicus, UniProt P31652). Kind of assay: Mean negative logarithim of binding affinity was measured for the rat serotonin transporter; n>/=3.
The target in assay [2] is T1, 5-hydroxytryptamine receptor 1A (Homo sapiens) (UniProt P08908).
T1 sequence (whole entry): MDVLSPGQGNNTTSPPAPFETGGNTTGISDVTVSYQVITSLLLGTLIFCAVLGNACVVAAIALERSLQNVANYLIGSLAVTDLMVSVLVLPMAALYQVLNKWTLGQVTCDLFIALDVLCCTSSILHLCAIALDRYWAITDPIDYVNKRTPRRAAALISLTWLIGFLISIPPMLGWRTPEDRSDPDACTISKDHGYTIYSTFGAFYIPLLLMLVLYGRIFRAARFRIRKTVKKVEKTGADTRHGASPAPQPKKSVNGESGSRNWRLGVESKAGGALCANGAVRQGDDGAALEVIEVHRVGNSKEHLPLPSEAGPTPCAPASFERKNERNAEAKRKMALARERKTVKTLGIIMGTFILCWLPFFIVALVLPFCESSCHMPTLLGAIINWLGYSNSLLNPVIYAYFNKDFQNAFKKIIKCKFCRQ
Kind of assay: Mean intrinsic activity was measured for the human 5-hydroxytryptamine 1A receptor; n=3. An outline of the steps: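 [35S]-GTPγS binding in HEK293 cells expressing the human 5-HT1A receptor. Intrinsic activity is the mean of three experiments, each within 0.1 of the mean.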

Assay [3] concerns the target T2, 5-hydroxytryptamine receptor 1A (Homo sapiens, UniProt P08908).
T2 sequence (P08908 whole entry): T1 sequence (whole entry)
Kind of assay: Mean negative logarithim of binding affinity was measured for the human 5-hydroxytryptamine 1A receptor; n>/=3.

The target of assay [4] is Beta-2 adrenergic receptor (Homo sapiens, UniProt P07550). Kind of assay: Binding affinity for human beta-2 adrenergic receptor by displacing [125I]iodocyanopindolol expressed in hamster CHO cells. Format: cell-based.
Beta-2 adrenergic receptor, sequence (P07550 whole entry): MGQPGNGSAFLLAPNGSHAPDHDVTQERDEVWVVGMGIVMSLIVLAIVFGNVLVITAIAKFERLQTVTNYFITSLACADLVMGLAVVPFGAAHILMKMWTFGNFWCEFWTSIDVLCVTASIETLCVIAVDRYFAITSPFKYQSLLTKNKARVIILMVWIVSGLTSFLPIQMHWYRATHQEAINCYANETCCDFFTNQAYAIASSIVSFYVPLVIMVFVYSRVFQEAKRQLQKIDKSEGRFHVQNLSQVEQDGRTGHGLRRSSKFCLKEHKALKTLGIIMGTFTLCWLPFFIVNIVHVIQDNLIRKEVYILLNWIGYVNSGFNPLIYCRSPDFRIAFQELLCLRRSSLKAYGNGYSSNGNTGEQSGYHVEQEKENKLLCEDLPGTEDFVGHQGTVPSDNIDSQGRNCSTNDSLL

The structures appear in SMILES notation.

Sodium-dependent serotonin transporter, sequence (P31652 whole entry): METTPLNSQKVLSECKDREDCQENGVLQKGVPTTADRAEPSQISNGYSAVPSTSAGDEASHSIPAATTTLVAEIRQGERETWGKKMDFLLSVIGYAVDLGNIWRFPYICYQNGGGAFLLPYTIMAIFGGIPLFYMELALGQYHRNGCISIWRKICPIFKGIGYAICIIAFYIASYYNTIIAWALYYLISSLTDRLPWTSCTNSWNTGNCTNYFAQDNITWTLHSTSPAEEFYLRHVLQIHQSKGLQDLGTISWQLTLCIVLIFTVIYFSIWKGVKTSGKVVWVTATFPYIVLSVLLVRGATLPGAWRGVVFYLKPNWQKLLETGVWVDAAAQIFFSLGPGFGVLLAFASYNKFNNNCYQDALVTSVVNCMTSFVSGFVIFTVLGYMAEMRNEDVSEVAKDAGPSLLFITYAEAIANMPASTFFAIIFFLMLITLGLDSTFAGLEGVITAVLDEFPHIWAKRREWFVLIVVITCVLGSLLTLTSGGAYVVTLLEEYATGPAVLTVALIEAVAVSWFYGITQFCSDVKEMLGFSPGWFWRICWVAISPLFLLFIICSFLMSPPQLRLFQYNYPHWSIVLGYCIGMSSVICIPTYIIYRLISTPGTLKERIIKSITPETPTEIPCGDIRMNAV

Consider `O=C1COc2ccc(OC3CCN(CCOc4cccc5cccnc45)CC3)cc2N1`, for which the Ki in assay [1] is 39.8 nM; in assay [3] it was 6.31 nM. The same compound gave an IA in assay [2] of 0.5.
The compound `CC(COc1ccc2c(c1)NC(=O)CO2)NCC(O)COc1cccc2[nH]ccc12` (stereo in doubt; 1a) [listing 1 of 2 here] registered an IA in assay [2] of 0.4.
Take `O=C1COc2ccc(OCC3CCCN(CCOc4cccc5ncccc45)C3)cc2N1` (stereo not given): the Ki was 79.4 nM in assay [1] and 1.58 nM in assay [3]. In assay [2], this compound yielded an IA of 0.3.
On the same counts, the results for `N#Cc1cc2c(OCCN3CCC(Oc4ccc5c(c4)NC(=O)CO5)CC3)cccc2[nH]1` are 7.94 nM, 1.58 nM and 0.3.
The like results for `O=C1COc2ccc(OC3CCN(CCOc4cccc5ncccc45)CC3)cc2N1` were, in that order, 31.6 nM, 12.6 nM and 0.1.
`CC(COc1ccc2c(c1)NC(=O)CO2)NCC(O)COc1cccc2[nH]ccc12` (stereo in doubt; 1) [listing 1 of 2 here] had a Ki in assay [1] of 50.1 nM.
Still for that read-out and setting: the figure for `CC(COc1ccc2c(c1)NC(=O)CO2)NCC(O)COc1cccc2[nH]ccc12` (stereo in doubt; 1c) [listing 1 of 2 here] is 100 nM.
Regarding `O=C1COc2ccc(OC3CCN(CCOc4cccc5ccccc45)CC3)cc2N1`, the Ki in assay [1] was 100 nM; in assay [3] it was 2.51 nM. Further, the IA in assay [2] was 0.4.
`CC(COc1ccc2c(c1)NC(=O)CO2)NCC(O)COc1cccc2[nH]ccc12` (stereo in doubt; 1c) [listing 2 of 2 here]: the IA in assay [2] was determined as 0.3.
On to `O=C1COc2ccc(OCCNCCCOc3cccc4[nH]ccc34)cc2N1`, for which the Ki in assay [1] is 79.4 nM; in assay [4], 1000 nM; in assay [3], 1.58 nM. In assay [2], the IA was 0.6.
The compound `CC(COc1ccc2c(c1)NC(=O)CO2)NCC(O)COc1cccc2[nH]ccc12` (stereo in doubt; 1b) returned an IA in assay [2] of 0.3.
Regarding `O=C1COc2ccc(OC3CCN(CCOc4nccc5ccccc45)CC3)cc2N1`, the figures for the Ki in assay [1] and in assay [3] were 50.1 nM and 7.94 nM, respectively. For the same compound, the IA in assay [2] stood at 0.8.
`CC(COc1ccc2c(c1)NC(=O)CO2)NCC(O)COc1cccc2[nH]ccc12` (stereo in doubt; 1) [listing 2 of 2 here]: the IA in assay [2] is 0.3.
For the compound `O=C1COc2ccc(OC3CCN(CCOc4ccnc5ccccc45)CC3)cc2N1`, the affinity in assay [3], expressed as Ki, was 100 nM.
In assay [1], `CC(COc1ccc2c(c1)NC(=O)CO2)NCC(O)COc1cccc2[nH]ccc12` (stereo in doubt; 1d) [listing 1 of 2 here] gave a Ki of 316 nM. That is a sub-micromolar value.
`Cc1ccc2c(OCCN3CCC(Cc4ccc5c(c4)NC(=O)CO5)CC3)cccc2n1` registered an IA in assay [2] of 0.2.
In assay [1], `CC(COc1ccc2c(c1)NC(=O)CO2)NCC(O)COc1cccc2[nH]ccc12` (stereo in doubt; 1a) [listing 2 of 2 here] showed a Ki of 126 nM. In other words, the sub-micromolar range.
`CC(COc1ccc2c(c1)NC(=O)CO2)NCC(O)COc1cccc2[nH]ccc12` (stereo in doubt; 1d) [listing 2 of 2 here] came in with an IA in assay [2] of 0.2.
On to `O=C1COc2ccc(CN3CCN(CCOc4cccc5ncccc45)CC3)cc2N1`, for which the values for the Ki in assay [1] and in assay [3] were 31.6 nM and 10 nM, respectively. The IA in assay [2] is 0.2.
On the same counts, the results for `O=C1COc2ccc(CC3CCN(CCOc4cccc5ncccc45)CC3)cc2N1` are 6.31 nM, 1.26 nM and 0.2.
The like results for `O=C1COc2ccc(OC3CCN(CCOc4cccc5[nH]ccc45)CC3)cc2N1` were, in that order, 5.01 nM, 3.98 nM and 0.2.
On the same counts, the results for `O=C1COc2ccc(OCC3CCN(CCOc4cccc5ncccc45)C3)cc2N1` (stereo not given) are 50.1 nM, 1.26 nM and 0.3.

What is called Ki is a dissociation constant, usually derived from enzyme kinetics or from competition with a known ligand.
